Source: the M2OR odorant receptor database

Biological target: T1, OR51B5 (Homo sapiens) (UniProt Q9H339)
T1 sequence (whole entry): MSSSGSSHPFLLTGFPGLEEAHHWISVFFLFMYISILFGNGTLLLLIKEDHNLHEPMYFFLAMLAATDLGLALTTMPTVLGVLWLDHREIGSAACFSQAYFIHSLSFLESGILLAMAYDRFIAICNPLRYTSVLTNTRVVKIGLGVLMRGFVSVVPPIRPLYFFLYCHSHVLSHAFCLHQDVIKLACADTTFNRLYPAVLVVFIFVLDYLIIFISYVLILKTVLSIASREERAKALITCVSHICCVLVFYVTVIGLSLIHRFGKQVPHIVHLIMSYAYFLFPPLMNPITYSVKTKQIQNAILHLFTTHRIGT
Conditions: stereoisomer not certain
How it was run: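 Each entry records the cell line, G-protein, co-transfected protein and tags used. Methods varied with the source, often transient luciferase assays in mammalian cell lines. A receptor–molecule pair is called responsive (active) if the original authors judged its signal statistically different from baseline and non-responsive (inactive) otherwise.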

| Structure (SMILES) | odorant receptor agonist call |
| --- | --- |
| CCCCCCCCO | inactive |
| CCCCC(=O)C(C)=O | inactive |
| CCCCCCCC(=O)OCC | inactive |
| CCCC(=O)CC | inactive |
| CCCCOCC(C)O (centres undefined) | inactive |
| C=C(C)C1CC=C(C)CC1 (centres undefined) | inactive |
| C=C1CCC2CC1C2(C)C (centres undefined) | inactive |
| CCC(=O)O | inactive |
| CCCCCCCCCCCCCCC(=O)O | inactive |
| CC(C)=CCCC(C)=CCCC(C)=CCO | active |
| CCCCCCCCCCCC(=O)O | active |
| CCCCCCCCCC(=O)OC | inactive |
| CCCCCCCCCCCCCC(=O)O | inactive |
| CCCO | inactive |
| CC(O)C(=O)[O-].[H+] (centres undefined) | inactive |
| CCCCCCCCCCCCCC(=O)OC | inactive |
| CCCCCCCC(=O)[O-].[H+] | inactive |
| CCCCCCCCCC(=O)OCC | inactive |
| CCCCCCCCCCCC(=O)OC | inactive |
| CCCCCCCCCCCC(=O)OCC | inactive |
| CCC(O)CC | inactive |
| CCCCCCC(=O)[O-].[H+] | inactive |
| CC1=CCC2CC1C2(C)C (centres undefined) | inactive |
| CCCCCCCCCCCCCCCC(=O)OCC | inactive |
| CC(C=O)Cc1ccc(C(C)(C)C)cc1 (centres undefined) | inactive |
| CCCCCCCCCCCCCCCCCC(=O)[O-].[H+] | inactive |
| Cc1ccc(C(C)C)cc1 | inactive |
| CCCCCCCCCCCCO | inactive |
| CCCCCCCCCCCCCCCC(=O)OC | inactive |
